Measured values: ChEMBL document CHEMBL4354879, “Bioisosteric Discovery of NPA101.3, a Second-Generation RET/VEGFR2 Inhibitor Optimized for Single-Agent Polypharmacology” (J Med Chem, 2020)
pIC50: −log10 of the molar value. Active and inactive are the calls of the source. The calls are words filed in the database; no cut-off is given here.

Legend:
[1] = Cytotoxicity against RET deficient human Nthy-ori 3-1 cells supplemented with fresh medium containing compound for every 2 to 3 days measured during compound dosing; assay type: cell-based
Summary of the method: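 Human RET-negative lines were seeded in six-well plates at 10000 cells/well, in 5% FCS (Nthy-ori-3-1) or 10% FCS (BCPAP, 8505-C, CALU-1, A549, PC-9). Drug or vehicle was added the day after plating, with medium changed every 2–3 days. Cells were counted every 2–3 days. IC50 was fitted from the last day of the growth curves.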

[2] = molecular target: T1, SHC-transforming protein 1 (Homo sapiens) (UniProt P29353); assay: Effect on SHC phosphorylation in RET deficient human BCPAP cells at 1 to 100 nM measured after 2 hrs by western blot analysis; assay type: cell-based
T1 sequence (whole entry): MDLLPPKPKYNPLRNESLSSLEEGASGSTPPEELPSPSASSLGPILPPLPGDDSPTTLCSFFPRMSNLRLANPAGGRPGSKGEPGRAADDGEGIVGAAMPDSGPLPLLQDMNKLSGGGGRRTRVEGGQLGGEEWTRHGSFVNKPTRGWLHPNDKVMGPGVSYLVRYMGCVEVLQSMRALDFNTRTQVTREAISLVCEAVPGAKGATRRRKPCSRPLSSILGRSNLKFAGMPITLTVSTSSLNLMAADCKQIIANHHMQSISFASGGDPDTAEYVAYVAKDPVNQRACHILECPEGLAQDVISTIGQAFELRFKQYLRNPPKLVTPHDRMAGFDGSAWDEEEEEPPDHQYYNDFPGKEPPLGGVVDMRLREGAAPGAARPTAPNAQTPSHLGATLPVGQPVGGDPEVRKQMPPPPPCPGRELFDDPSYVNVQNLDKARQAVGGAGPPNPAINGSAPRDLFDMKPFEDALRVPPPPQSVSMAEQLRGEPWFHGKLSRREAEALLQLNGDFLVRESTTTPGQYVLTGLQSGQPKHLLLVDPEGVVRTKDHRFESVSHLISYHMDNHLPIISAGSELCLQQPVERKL

[3] = system: GTPase HRas (Homo sapiens), P01112 [G12V]; assay: Inhibition of HRAS G12V mutant (unknown origin) expressed in mouse NIH/3T3 cells assessed as reduction in MAPK phosphorylation up to 100 nM measured after 2 hrs by Western blot analysis; assay type: cell-based
Chain of GTPase HRas (Homo sapiens), P01112 [G12V] (P01112 whole entry G12V, canonical isoform): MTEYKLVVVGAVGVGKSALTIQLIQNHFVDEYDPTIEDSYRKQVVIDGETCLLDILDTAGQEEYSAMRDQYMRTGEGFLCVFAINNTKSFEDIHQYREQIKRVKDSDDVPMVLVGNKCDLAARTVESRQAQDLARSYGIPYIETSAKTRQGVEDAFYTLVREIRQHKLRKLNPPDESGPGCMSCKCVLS

[4] = system: Proto-oncogene tyrosine-protein kinase receptor Ret (Homo sapiens), P07949 [C634R]; assay: Inhibition of RET isoform 9 C634R mutant (unknown origin) expressed in rat Rat1 assessed as reduction in RET phosphorylation at Y905 residue at 0.3 nM measured after 2 hrs by Western blot analysis; assay type: cell-based
Chain of Proto-oncogene tyrosine-protein kinase receptor Ret (Homo sapiens), P07949 [C634R] (P07949 whole entry C634R, canonical isoform): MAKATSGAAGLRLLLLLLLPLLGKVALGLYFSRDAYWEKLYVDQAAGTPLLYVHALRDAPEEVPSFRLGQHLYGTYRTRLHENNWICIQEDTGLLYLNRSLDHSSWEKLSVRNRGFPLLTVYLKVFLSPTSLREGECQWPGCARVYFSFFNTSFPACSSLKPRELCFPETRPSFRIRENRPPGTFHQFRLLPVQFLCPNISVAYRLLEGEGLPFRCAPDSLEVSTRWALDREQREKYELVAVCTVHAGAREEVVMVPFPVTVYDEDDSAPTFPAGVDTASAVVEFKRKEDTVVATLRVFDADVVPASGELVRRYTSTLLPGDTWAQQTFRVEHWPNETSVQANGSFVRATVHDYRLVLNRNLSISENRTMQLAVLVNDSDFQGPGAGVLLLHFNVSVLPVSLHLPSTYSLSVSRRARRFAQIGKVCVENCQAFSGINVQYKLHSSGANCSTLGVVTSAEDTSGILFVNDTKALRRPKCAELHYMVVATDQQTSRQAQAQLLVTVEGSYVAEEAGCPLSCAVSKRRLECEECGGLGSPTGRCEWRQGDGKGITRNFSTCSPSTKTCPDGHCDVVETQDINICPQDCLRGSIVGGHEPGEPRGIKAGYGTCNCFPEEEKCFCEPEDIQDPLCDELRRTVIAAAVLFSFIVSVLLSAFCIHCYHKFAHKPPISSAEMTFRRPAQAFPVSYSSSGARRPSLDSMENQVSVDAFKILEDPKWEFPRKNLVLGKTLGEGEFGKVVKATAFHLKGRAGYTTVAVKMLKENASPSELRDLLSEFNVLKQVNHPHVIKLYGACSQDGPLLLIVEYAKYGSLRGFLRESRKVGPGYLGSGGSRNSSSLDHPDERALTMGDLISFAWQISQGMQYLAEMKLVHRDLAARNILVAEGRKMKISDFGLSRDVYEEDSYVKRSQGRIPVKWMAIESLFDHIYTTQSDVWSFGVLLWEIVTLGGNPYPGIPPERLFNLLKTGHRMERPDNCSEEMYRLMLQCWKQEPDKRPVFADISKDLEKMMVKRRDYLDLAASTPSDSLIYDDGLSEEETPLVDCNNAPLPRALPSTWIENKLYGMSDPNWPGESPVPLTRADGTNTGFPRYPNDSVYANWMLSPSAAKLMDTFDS
Summary of the method: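 RAT1 fibroblasts expressing RET-9 C634R, serum-starved, treated 2 h with 0.1–10.0 nM; 50 μg lysate blotted for RET pY905 and pY1062, normalized to total RET; ECL detection.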

[5] = molecular target: High affinity nerve growth factor receptor (Homo sapiens, UniProt P04629); assay: Inhibition of recombinant human His-tagged TRKA cytoplasmic domain (441 to 796 residues) expressed in baculovirus expression system using peptide substrate preincubated for 60 mins followed by substrate addition by microfluidic assay
Chain of High affinity nerve growth factor receptor (P04629 whole entry, the tested form may be a part): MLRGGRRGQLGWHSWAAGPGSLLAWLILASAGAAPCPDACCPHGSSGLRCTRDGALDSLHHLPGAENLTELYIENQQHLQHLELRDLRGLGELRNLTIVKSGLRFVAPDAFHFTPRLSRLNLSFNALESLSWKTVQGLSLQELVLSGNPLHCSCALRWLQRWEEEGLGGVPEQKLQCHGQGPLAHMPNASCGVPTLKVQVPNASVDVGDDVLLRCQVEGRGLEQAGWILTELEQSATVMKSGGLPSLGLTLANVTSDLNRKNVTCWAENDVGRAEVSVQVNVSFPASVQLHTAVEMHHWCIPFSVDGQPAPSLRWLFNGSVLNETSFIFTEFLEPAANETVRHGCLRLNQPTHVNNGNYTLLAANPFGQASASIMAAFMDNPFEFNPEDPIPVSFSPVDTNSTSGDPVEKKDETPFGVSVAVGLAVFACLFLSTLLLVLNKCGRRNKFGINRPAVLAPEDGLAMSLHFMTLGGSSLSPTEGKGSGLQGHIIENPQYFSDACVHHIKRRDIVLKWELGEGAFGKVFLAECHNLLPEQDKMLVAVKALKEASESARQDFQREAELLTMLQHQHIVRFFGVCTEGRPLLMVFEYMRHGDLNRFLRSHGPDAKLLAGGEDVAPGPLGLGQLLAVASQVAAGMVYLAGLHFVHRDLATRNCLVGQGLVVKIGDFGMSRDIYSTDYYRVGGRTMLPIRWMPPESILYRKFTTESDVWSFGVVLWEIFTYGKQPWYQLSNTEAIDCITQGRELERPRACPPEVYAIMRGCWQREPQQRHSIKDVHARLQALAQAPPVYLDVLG

[6] = molecular target: Tyrosine-protein kinase Lyn (Homo sapiens) (UniProt P07948); assay: Binding affinity to wild-type human partial length LYN (C219 to Q511 residues) expressed in bacterial expression system at 100 nM by Kinomescan method relative to control
Chain of Tyrosine-protein kinase Lyn (Homo sapiens) (P07948 2-512 limits assumed): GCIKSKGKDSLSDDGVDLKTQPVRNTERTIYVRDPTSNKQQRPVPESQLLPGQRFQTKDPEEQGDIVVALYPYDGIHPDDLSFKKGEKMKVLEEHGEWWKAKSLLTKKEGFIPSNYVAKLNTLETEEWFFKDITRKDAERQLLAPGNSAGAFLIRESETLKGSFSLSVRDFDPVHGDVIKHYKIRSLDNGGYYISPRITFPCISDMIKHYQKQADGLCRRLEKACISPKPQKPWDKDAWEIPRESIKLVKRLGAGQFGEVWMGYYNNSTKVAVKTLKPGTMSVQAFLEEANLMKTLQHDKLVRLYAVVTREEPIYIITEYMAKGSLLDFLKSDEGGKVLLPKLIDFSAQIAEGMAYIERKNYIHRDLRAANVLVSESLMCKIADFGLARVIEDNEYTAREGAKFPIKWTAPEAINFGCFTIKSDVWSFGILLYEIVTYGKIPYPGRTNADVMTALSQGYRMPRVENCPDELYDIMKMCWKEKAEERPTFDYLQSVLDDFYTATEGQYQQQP

Homo sapiens = organism: Homo sapiens; assay: Effect on MAPK phosphorylation in RET deficient human PC9 cells at 1 to 100 nM measured after 2 hrs by western blot analysis
[7] = molecular target: Proto-oncogene tyrosine-protein kinase receptor Ret (Homo sapiens, UniProt P07949); assay: Inhibition of recombinant human GST-tagged RET cytoplasmic domain (658 to 1114 residues) expressed in baculovirus expression system using 5'FAM-EPLYWSFPA as substrate preincubated for 60 mins followed by substrate addition by microfluidic assay
Chain of Proto-oncogene tyrosine-protein kinase receptor Ret (P07949 whole entry, the tested form may be a part): as the sequence (P07949 whole entry C634R, canonical isoform) above, with R634C counted along it

[8] = molecular target: T1, SHC-transforming protein 1 (Homo sapiens); assay: Effect on SHC phosphorylation in RET deficient human Nthy-ori 3-1 cells at 1 to 100 nM measured after 2 hrs by western blot analysis
[9] = molecular target: Centrosomal protein 43/RET (Homo sapiens) (UniProt P07949+O95684); assay: Inhibition of FGFR1OP/RET isoform 9 (unknown origin) expressed in mouse NIH/3T3 cells assessed as reduction in RET phosphorylation at Y1062 residue at 1 to 100 nM measured after 2 hrs by Western blot analysis; assay type: cell-based
Chain of Centrosomal protein 43/RET (Homo sapiens) (O95684 whole entry, looked up, canonical isoform): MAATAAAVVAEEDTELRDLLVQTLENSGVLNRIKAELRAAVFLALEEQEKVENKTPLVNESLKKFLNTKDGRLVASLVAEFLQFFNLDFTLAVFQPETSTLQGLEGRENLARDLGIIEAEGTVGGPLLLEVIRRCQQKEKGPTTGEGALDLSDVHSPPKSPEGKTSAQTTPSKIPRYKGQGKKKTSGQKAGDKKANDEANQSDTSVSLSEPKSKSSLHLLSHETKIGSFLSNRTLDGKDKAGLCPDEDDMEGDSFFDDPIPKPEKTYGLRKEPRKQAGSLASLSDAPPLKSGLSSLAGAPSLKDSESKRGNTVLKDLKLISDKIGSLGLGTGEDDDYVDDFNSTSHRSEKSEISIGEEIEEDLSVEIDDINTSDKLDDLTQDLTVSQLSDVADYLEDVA
Chain of Centrosomal protein 43/RET (Homo sapiens) (P07949 whole entry, looked up, canonical isoform): as the sequence (P07949 whole entry C634R, canonical isoform) above, with R634C counted along it
Summary of the method: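 Serum-starved RAT1 (RET point mutants) or NIH3T3 (RET rearrangements) cells expressing short RET-9 isoform, treated 2 h; 50 μg total lysate immunoblotted with anti-phospho-Y1062 and anti-phospho-Y905 RET antibodies, normalized to total RET; ECL detection. Compound from 50 mM DMSO stock diluted in growth medium.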

BCPAP = assay: Effect on MAPK phosphorylation in RET deficient human BCPAP cells at 1 to 100 nM measured after 2 hrs by western blot analysis; assay type: cell-based
Mus musculus = assay: In vivo inhibition of RET isoform 9 C634Y mutant transfected in mouse NIH/3T3 cells implanted BALB/c nu/nu mouse assessed as reduction in SHC phosphorylation at 3 mg/kg, po administered once daily via gavage for 2 days measured 3 hrs post-last dose by Western blot analysis

Activity [2]: inactive
inhibition [3]: inactive
inhibition [4]: Active
pIC50 [5]: 7.49
Activity [6]: > 90%
Activity (Homo sapiens): inactive
pIC50 [7]: 9.00
Activity [8]: inactive
inhibition [9]: Active
Compound: CC(C)(C)c1cc(NC(=O)Cc2ccc(-n3cnc4cc(-c5ccc(S(C)(=O)=O)cc5)ccc43)cc2)no1
pIC50 [1]: < 7.00
Activity (BCPAP): inactive
inhibition (Mus musculus): Active
